Measured values taken from ChEMBL document CHEMBL1123930, “Structure-activity relationships among di- and tetramine disulfides related to benextramine” (1987).
Calls of active or inactive are those of the source. The rule behind the calls is not given here.

Experiments:
Type in all cases: functional
Rattus norvegicus [1] = organism: Rattus norvegicus; test: Irreversible inhibition against Norepinephrine (NE)-induced response in rat vas deferens with benextramine (BHC) as standard at a concentration of 10e-4 M; Inactive
In short: (§1)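 Rat vas deferens tissues were held at 32 °C under 95% O2/5% CO2 at 0.50 g loading tension, with contractions recorded by force transducer. After 1 h equilibration and a medium change, antagonist was incubated for 30 min, then drained and washed out for 30 min. Cumulative NE concentration-response curves followed. The fall in maximal response, as percent of control, is reported as mean ± SEM of five experiments.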

Rattus norvegicus [2] = organism: Rattus norvegicus; test: Irreversible inhibition against Norepinephrine (NE)-induced response in rat vas deferens with benextramine (BHC) as standard at a concentration of 2 x 10e-5 M; Inactive; in short: as §1
Rattus norvegicus [3] = organism: Rattus norvegicus; test: Irreversible inhibition against Norepinephrine (NE)-induced response in rat vas deferens with benextramine (BHC) as standard at a concentration of 10e-4 M; in short: as §1
[4] = molecular target: Adrenergic receptor alpha (Rattus norvegicus) (UniProt P15823+P23944+P43140+P22086+P19328+P22909); test: Irreversible inhibition against Norepinephrine (NE)-induced response in rat vas deferens with benextramine (BHC) as standard at a concentration of 2 x 10e-5 M; in short: as §1
Rattus norvegicus [5] = organism: Rattus norvegicus; test: Irreversible inhibition against Norepinephrine (NE)-induced response in rat vas deferens with benextramine (BHC) as standard at a concentration of 6 x 10e-6 M; in short: as §1

Structure (SMILES)	inhibition (Rattus norvegicus [2])	inhibition at 100 µM (Rattus norvegicus [3])	inhibition [4]	other results
CCN(CC)CCSSCCN(CC)CC	inactive			inhibition (Rattus norvegicus [1]): inactive
c1ccc2c(CNCCCCCCNCCSSCCNCCCCCCNCc3c[nH]c4ccccc34)c[nH]c2c1	inactive	46%		
COc1cccc(C(O)CNCCCCCCNCCSSCCNCCCCCCNCC(O)c2cccc(OC)c2)c1 (stereo not given)			91%	
OC(CNCCCCCCNCCSSCCNCCCCCCNCC(O)c1ccccc1)c1ccccc1 (stereo not given)		40%	13%	
c1cc2c(cc1COCCCCCCNCCSSCCNCCCCCCOCc1ccc3c(c1)OCO3)OCO2	inactive	45%		
c1ccc2c(c1)OCC(CNCCCCCCNCCSSCCNCCCCCCNCC1COc3ccccc3O1)O2 (stereo not given)	inactive	53%		
c1ccc2c(c1)OC[C@@H](CNCCCCCCNCCSSCCNCCCCCCNC[C@@H]1COc3ccccc3O1)O2	inactive	68%		
c1ccc2c(c1)CCN(CCCCCCNCCSSCCNCCCCCCN1CCc3ccccc3C1)C2	inactive	66%		
NC(CCCCCNCCSSCCNCCCCCC(N)Cc1ccccc1)Cc1ccccc1 (stereo not given)			57%	
CN(CCCCCCN1CCCC1)CCSSCCN(C)CCCCCCN1CCCC1			41%	
CN(CCCCCCNCc1ccccc1N)CCSSCCN(C)CCCCCCNCc1ccccc1N	inactive	38%		
c1coc(CNCCCCCCNCCSSCCNCCCCCCNCc2ccco2)c1			100%	inhibition at 6 µM (Rattus norvegicus [5]): 79%
c1ccc(CCNCCCCCCNCCSSCCNCCCCCCNCCc2ccccc2)cc1	inactive	32%		
c1csc(CNCCCCCCNCCSSCCNCCCCCCNCc2cccs2)c1			70%	
C(CCCN1CCCC1)CCNCCSSCCNCCCCCCN1CCCC1			98%	
c1ccc(CNCCSSCCNCc2ccccc2)cc1		48%	12%	
COc1cc(C(O)CNCCCCCCNCCSSCCNCCCCCCNCC(O)c2cc(OC)c(OC)c(OC)c2)cc(OC)c1OC (stereo not given)			98%	
c1ccc2c(c1)OC[C@H](CNCCCCCCNCCSSCCNCCCCCCNC[C@H]1COc3ccccc3O1)O2	inactive	79%		
c1ccc2c(c1)CCN2CCCCCCNCCSSCCNCCCCCCN1CCc2ccccc21			37%	
C(CCCN1CCCCC1)CCNCCSSCCNCCCCCCN1CCCCC1			100%	inhibition at 6 µM (Rattus norvegicus [5]): 56%

Structure (SMILES)	inhibition (Rattus norvegicus [2])	inhibition at 100 µM (Rattus norvegicus [3])	inhibition [4]	other results
C1CCN(CCSSCCN2CCCCC2)CC1	inactive			inhibition (Rattus norvegicus [1]): inactive
c1ccc(COCCCCCCNCCSSCCNCCCCCCOCc2ccccc2)cc1			60%	
c1ccc2c(c1)CN(CCCCCCNCCSSCCNCCCCCCN1CNc3ccccc3C1)CN2			89%	
CC(C)(C)NCCSSCCNC(C)(C)C	inactive			inhibition (Rattus norvegicus [1]): inactive
CN(CCCCCCN1CNc2ccccc2C1)CCSSCCN(C)CCCCCCN1CNc2ccccc2C1	inactive	6%		
c1ccc(CNCCCCCCOCCSSCCOCCCCCCNCc2ccccc2)cc1			32%	
Oc1ccc(C(O)CNCCCCCCNCCSSCCNCCCCCCNCC(O)c2ccc(O)c(O)c2)cc1O (stereo not given)			92%	
COc1ccccc1C(O)CNCCCCCCNCCSSCCNCCCCCCNCC(O)c1ccccc1OC (stereo not given)			82%	
COc1ccccc1CNCCCCCCOCCSSCCOCCCCCCNCc1ccccc1OC			36%	
c1ccc2c(c1)CN(CCCCCCNCCSSCCNCCCCCCN1COc3ccccc3C1)CO2	inactive	34%		
O=C(Cc1ccccc1)NCCCCCCNCCSSCCNCCCCCCNC(=O)Cc1ccccc1			44%	
OC(CNCCCCCCNCCSSCCNCCCCCCNCC(O)c1ccc2c(c1)OCO2)c1ccc2c(c1)OCO2 (stereo not given)			43%	
CN(CCCCCCN1CCCCC1)CCSSCCN(C)CCCCCCN1CCCCC1			34%	
COc1ccc(C(O)CNCCCCCCNCCSSCCNCCCCCCNCC(O)c2ccc(OC)c(OC)c2)cc1OC (stereo not given)			87%	
COc1ccccc1COCCCCCCNCCSSCCNCCCCCCOCc1ccccc1OC			58%	
Nc1ccccc1CNCCCCCCNCCSSCCNCCCCCCNCc1ccccc1N			79%	
Cn1ccc(CNCCCCCCNCCSSCCNCCCCCCNCc2ccn(C)c2)c1			100%	inhibition at 6 µM (Rattus norvegicus [5]): 54%
COc1ccccc1CNCCCCCCNCCSSCCNCCCCCCNCc1ccccc1OC [BENEXTRAMINE]			100%	inhibition at 6 µM (Rattus norvegicus [5]): 35%
Nc1ccccc1C(=O)NCCCCCCNCCSSCCNCCCCCCNC(=O)c1ccccc1N	inactive	55%		
COc1ccc(C(O)CNCCCCCCNCCSSCCNCCCCCCNCC(O)c2ccc(OC)cc2)cc1 (stereo not given)			81%	
